Results: PubChem BioAssay AID463111 (Johns Hopkins Ion Channel Center, 2010)
Hit rate of the full screen: of about 310,000 compounds, about 2,800 (0.9%) were called active.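 How the source made its calls: active means B-score of the integrated calcium signal more than 4 SD below the library mean, with starting fluorescence not abnormally high; inactive means the rest.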 What follows is part of a selection rich in actives, with near analogues and random picks from the rest.

Assay: RGS4 potentiators or activators, primary screen, cell-based, HEK293 M3R inducible RGS4, calcium flux (AID 463111);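 on B-score: negative B-score means reduced calcium response which marks RGS4 activation or potentiation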
Conditions: HEK293 M3R/inducible RGS4, carbachol calcium flux Fluo4, at 10 µM; active compounds read low
Method in brief: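 Assay system: Inducible-RGS4 HEK293 cells carrying M3 receptor | Schedule: Compound preincubation 20 min at room temperature before agonist | Signal: Kinetic calcium fluorescence imaging with Fluo4-AM dye, 2 µM | Read-out basis: B score from integrated fluorescence ratio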

B-score, active:
CCCCC(=O)NNC(=S)NC(=O)C(c1ccccc1)c1ccccc1 -9.53, COC(=O)c1ccc(CN2CCC(CO)(Cc3ccc(OC)cc3)CC2)cc1 -8.7, O=C(CN1CCCCCC1)Nc1ccc(S(=O)(=O)N2CCCCC2)cc1 -8.13, CCN1CCN(CCNC(=O)c2ccc(/C=C3/Sc4ccccc4N(Cc4cccc(C)c4)C3=O)cc2)CC1 -9.47, Cn1nc(C(F)(F)F)c(C(=O)Nc2cccc(C(F)(F)F)c2)c1SCc1ccc(Cl)cc1 -10.4, Cc1ccc(OS(=O)(=O)c2ccc(-c3csc(C)n3)s2)c(C)c1 -9.64, COc1ccc(OCc2cc(C(=O)N3CCCC3)no2)c2ccccc12 -7, CN(C)CCCN(C(=O)c1ccc(S(=O)(=O)N2CCCCCC2)cc1)c1nc2cc3c(cc2s1)OCCO3 -7.42, CCCN(CCc1ccccc1)C1CCc2c(O)cccc2C1 (stereo not drawn) -10.2, CC(C)c1ccc2c(c1)c(SC(C)(C)C)c(CC(C)(C)C(=O)O)n2Cc1ccc(Cl)cc1 -7.99, CCc1ccccc1NC(=O)[C@@H]1CCC(=O)N1C1OC(=O)c2c1ccc(OC)c2OC (stereo partly drawn) -8.3, COc1cnc(SCc2ccc(Cl)c(Cl)c2)nc1Cl -7.01, O=C(c1cccs1)C1C(c2ccc(Br)cc2)NC(=S)NC1(O)C(F)(F)F (stereo not drawn) -11.1, CCOc1ccc(C(CC(=O)O)NC(=O)COc2ccccc2)cc1 (stereo not drawn) -7.76, CCCCOc1ccc(CSC(=N)N)cc1[N+](=O)[O-] -7.06, Cc1cccc2sc(N(CCCN(C)C)C(=O)CCS(=O)(=O)c3ccccc3)nc12 -8.92, Cc1oc2c(F)c(F)c(F)c(F)c2c1S(=O)(=O)Nc1cccc(C(F)(F)F)c1 -9.29, CCCCCCCC(=O)NC(Nc1ccccc1OC)C(Cl)(Cl)Cl (stereo not drawn) -8.57, CCOC(=O)c1c(NC(=O)NC(C)(C)C)sc2c1CCN(C)C2 -8.36, Cc1ccc(C)c(N2CCN(C(=O)CCCn3c(=O)c4cccn4c4cccnc43)CC2)c1 -7.65

B-score, inactive:
O=C(c1ccccc1F)N1CCN(S(=O)(=O)c2ccc(Br)cc2)CC1, CCc1cccc(C)c1NS(=O)(=O)c1c(C)nc2sccn2c1=O, CC1=CCC2C(=O)N(c3cccc(C(=O)NC(C)c4ccccc4)c3)C(=O)C2C1 (stereo not drawn), COc1cccc(NC(=O)Cn2cnc3sc(C)c(S(=O)(=O)N4CCN(C)CC4)c3c2=O)c1, CC(C)CN(C(=O)Cn1c(=O)cnc2ccccc21)C1CCS(=O)(=O)C1 (stereo not drawn), Cc1oc(C(N)=O)cc1COc1ccc(C(N)=O)cc1, COC(=O)c1ccccc1NC(=O)CSc1nnnn1C, C=CCOc1ccc(/C=C/C(=O)OCC(=O)NCC2CCCO2)cc1 (stereo not drawn), COc1ccc(/C=C(/NC(=O)c2ccc(C)cc2)c2nc3ccccc3[nH]2)cc1OC, CCN(CC)C(=O)COc1coc(CN2CCN(Cc3ccccc3)CC2)cc1=O, CCCOc1ccc(C(=O)CCC(=O)OC(C)C(=O)Nc2ccc(NC(C)=O)cc2)cc1 (stereo not drawn), O=C(NC(=O)c1cc(OCC(F)(F)F)ccc1OCC(F)(F)F)Nc1ccccc1, Cc1cc(-c2nnc(SCC(=O)Nc3ccc(F)cc3)n2N)n[nH]1, CCN(CC)CCN(C(=O)c1ccc(S(=O)(=O)N2CCOCC2)cc1)c1nc2cc3c(cc2s1)OCCO3, CCc1ccc(OCC(=O)N(Cc2ccccc2)C2CCS(=O)(=O)C2)cc1 (stereo not drawn), O=C(c1cc2ccccc2o1)N1CCN(Cc2ccccc2)CC1, Cc1cc(C(=O)OCC(=O)Nc2ccc(F)c(F)c2)c(C)o1, CC1CCN(C(=O)COC(=O)c2cc(S(=O)(=O)N3CCOCC3)ccc2Cl)CC1, COc1cccc(CNc2nc3nc4c(c(=O)n3[nH]2)CCC4)c1, O=C(N/N=C/c1ccc(O)c(O)c1)C1c2ccccc2Oc2ccccc21, O=C(CN1CCCCCC1)Nc1ccc(Br)cc1[N+](=O)[O-], Cc1ccc(NC(=O)COc2ccc(/C=C3/NC(=O)NC3=O)cc2)cc1, Cc1ccc(-c2nc(-c3cccnc3)sc2CC(=O)Nc2ccc(C)c(Cl)c2)cc1, CC(C)(C)n1ncc2c(=O)n(Cc3ccc(Cl)cc3)cnc21, COc1ccccc1Oc1ccc(S(=O)(=O)Nc2cccnc2)cc1, Cc1onc(-c2c(F)cccc2Cl)c1C(=O)N(C)CC(=O)Nc1cccc(F)c1, O=C(O)CSc1c2c(nc3cc(C(=O)Nc4cccc(C(F)(F)F)c4)ccc13)CCCC2, CNS(=O)(=O)c1cccc(C(=O)NCC2CCCCC2)c1, O=c1cc(CO)oc(C(Nc2cccc([N+](=O)[O-])c2)c2ccccn2)c1O (stereo not drawn), Cc1cccc(C(=O)Nc2ccc(CC(=O)O)cc2)c1, COc1ccc(N2CCN(C(=O)C3CCN(C(=O)c4ccccc4Cl)CC3)CC2)cc1, c1ccc(-c2ccccc2OCCN2CCCCC2)cc1, Cc1ccc(C)c(N2CCN(C(=O)Cn3ncn4cccc4c3=O)CC2)c1, Cc1nn(CC(=O)Nc2ccc(C#N)cc2)c(C)c1[N+](=O)[O-], CCOc1ccccc1NC(=O)Cn1ncc2ccc([N+](=O)[O-])cc21, NC(=O)Nc1ccccc1C(=O)NCCc1ccccc1, COc1ccccc1NC(=O)COC(=O)c1ccccc1SCC(=O)N1CCCC1, CC(C)(c1ccccc1)c1ccc(OCCN2CCCC2)cc1, CS(=O)(=O)Nc1ccc(C(=O)N2CCCC2)cc1, CCOC(=O)C1C(c2ccc(OC)c(OC)c2)c2c([nH][nH]c2=O)CC1(C)O (stereo not drawn), CCN1C(=O)[C@H]2[C@@H](c3ccc(C)cc3)N3C(=O)N(c4cccc(Br)c4)C(=O)[C@@]3(CC)[C@H]2C1=O, CCCC(=O)NC(Nc1ccccc1OC)C(Cl)(Cl)Cl (stereo not drawn), CCc1c(C)sc(NC(=O)c2cccs2)c1C(N)=O, O=C(NCCCN1CCOCC1)c1ccc2c(c1)N(Cc1cccc(F)c1)C(=O)c1ccccc1S2, CN(C)C(=O)Cn1c(=O)n(S(=O)(=O)c2ccccc2)c2ccccc21, CC1=C(C(=O)N(C)C)C(c2ccccc2OC(F)F)NC(=O)N1 (stereo not drawn), COc1ccc(NC(=O)CCS(=O)(=O)c2cc3c(cc2Cl)NC(=O)CO3)cc1OC, Cc1ccc(/C=C(\C#N)C(=O)Nc2cccc3ncccc23)o1, Cc1ccc(CN(C)Cc2cc(=O)oc3cc(C)c(Cl)cc23)cc1, Cn1cnnc1Sc1ccc(CN2CCN(C3CCCC3)C(CCO)C2)o1 (stereo not drawn), CC(C)C(c1nnnn1C1CCCCC1)N1CCN(C(=O)c2ccco2)CC1 (stereo not drawn), CCOC(=O)N1CCN(C(=O)c2nn(-c3ccc(C)cc3)c(=O)c3c2c2ccccc2n3C)CC1, CCCn1c(SCC(=O)c2ccc3c(c2)OCCO3)nnc1C(C)C, CN(C)CCCN(C(=O)c1ccc(S(=O)(=O)N2CCCCCC2)cc1)c1nc2ccc(Br)cc2s1, CCOC(=O)CCCNC(=O)COC(=O)c1cc(Br)c(Br)s1, CCOC(=O)c1c(NC(=O)Cn2nc(C(F)(F)F)cc2C)sc2c1CCC2, Cc1ccc(-n2c(-c3ccc(Cl)cc3)n[nH]c2=S)cc1, Cc1cc2c(cc1S(=O)(=O)CCC(=O)NCc1ccccc1)OCC(=O)N2, Cc1ccc(NC(=O)c2oc3ccccc3c2C)c([N+](=O)[O-])c1, O=C(CSCc1ccc(Br)cc1)Nc1ccc(S(=O)(=O)N2CCCCCC2)cc1, CC(CCc1ccccc1)NC(=O)COC(=O)c1ccc(F)cc1 (stereo not drawn), Cc1cc(C)n(Cc2cnc(N3CCOCC3)s2)n1, COc1cccc2sc(N(CCCN(C)C)C(=O)C(c3ccccc3)c3ccccc3)nc12
